Assay results collected from several papers.
Target: Dual specificity mitogen-activated protein kinase kinase 2 (MAP2K2, Homo sapiens, UniProt P36507)

Compound | read-out | method | concentration | remaining binding [%]
C[C@@H]1CN(c2cc(-c3n[nH]c4ccc(OC5(C)CC5)cc34)ncn2)C[C@H](C)O1 | cell-free assay | competition with immobilised ligand | 0.1 µM | 85
F[C@@H]1CCN(c2nccc(-c3cnn4ncccc34)n2)C1 | binding |  | 1 µM | 88
COc1cnc(Nc2cccc(S(N)(=O)=O)c2)nc1N1CCN(c2ccccc2)C(=O)C1 | binding | competition with immobilised ligand | 1 µM | 94
COc1ncc2cc3ccccc3nc2c1C#N | cell-free assay | competition with immobilised ligand | 5 µM | 92
FC(F)(F)Oc1cccc(-c2cnc3ccc(-c4ccncc4)nn23)c1 | cell-free assay | competition with immobilised ligand | 5 µM | 72
O=C(O)[C@@H]1[C@@H](Cn2nnc3ccccc3c2=O)CC[C@H]1C(=O)c1ccc(OCCC2CCOCC2)cc1 | cell-free assay | competition with immobilised ligand | 1 µM | 100
COc1cnc(Nc2cccc(S(N)(=O)=O)c2)nc1N1CCN(c2ccccc2)CC1 | binding | competition with immobilised ligand | 1 µM | 83
Cc1nccc(COC(=O)N2C[C@@H]3[C@@H](CNC(=O)c4ccc5[nH]nnc5c4)[C@@H]3C2)n1 | cell-free assay | competition with immobilised ligand | 1 µM | 84
N[C@H]1CCN(c2nccc(-c3cnn4ncccc34)n2)C1 | binding |  | 1 µM | 100
CC(=O)Nc1c(C(C)=O)c(=O)n(C)c2nc(-c3ccc(Cl)cc3Cl)c(-c3ccc(Cl)cc3)cc12 | cell-free assay | competition with immobilised ligand | 1 µM | 100
O=C(Nc1c[nH]nc1C(=O)NC1CCNCC1)c1cc(F)cc(F)c1 | binding | competition with immobilised ligand | 1 µM | 90
O=C(NCCCN1CCOCC1)c1ccc(Nc2ncc(Cl)c(-c3ccc(Cl)s3)n2)cc1 | binding | competition with immobilised ligand | 1 µM | 59
C[C@@H](c1ccc(-n2cnc3c(N)ncnc32)cc1)N1CCc2nn(C)c(Cc3ccccc3)c2C1=O | binding | competition with immobilised ligand | 0.1 µM | 92
COc1ccnn2ncc(-c3ccnc(N(C)C)n3)c12 | binding |  | 1 µM | 100
CO[C@@H](C)c1c(Nc2ccc([C@@H](N(C)C(=O)C3CCS(=O)(=O)CC3)C(F)(F)F)cc2)cnc2cc(Cl)nn12 | cell-free assay | competition with immobilised ligand | 1 µM | 97
C[C@@H]1CN(c2ccc3ncc(-c4ccc5[nH]nc(C6CC6)c5c4)n3n2)C[C@H](C)O1 | binding | competition with immobilised ligand | 50 nM | 72
C[C@H]1CCN(c2nccc(-c3cnn4ncccc34)n2)C1 | binding |  | 1 µM | 100
O=C(NS(=O)(=O)c1ccc(NCC2CCOCC2)c([N+](=O)[O-])c1)c1ccc(N2CCN(Cc3ccc(C(F)(F)F)cc3-c3ccc(Cl)cc3)CC2)cc1Oc1cnc2[nH]ccc2c1 | cell-free assay | competition with immobilised ligand | 1 µM | 100
O=C(c1ccc(Nc2ncc(Cl)c(-c3cc4ccccc4s3)n2)cc1)N1CCC(N2CCCC2)CC1 | binding | competition with immobilised ligand | 1 µM | 27
CC1CCCN1c1nccc(-c2cnn3ncccc23)n1 (stereo not drawn) | binding |  | 1 µM | 96
CCOC(=O)c1cc2cc(-c3cc(C(=O)NCc4ccc(C(=O)O)cc4)nn3C)ccc2[nH]1 | cell-free assay | competition with immobilised ligand | 0.1 µM | 83
O=C(c1ccc(Nc2ncc(Cl)c(-c3ccc(Cl)s3)n2)cc1)N1CCC(N2CCCC2)CC1 | binding | competition with immobilised ligand | 1 µM | 15
c1cnn2ncc(-c3ccnc(N4CCC45COC5)n3)c2c1 | binding |  | 1 µM | 81
c1cncc(-c2cccc(Nc3nccc(NC4CCCCC4)n3)c2)c1 | binding | competition with immobilised ligand | 10 µM | 83
